Where “and” joins values, the source holds several entries; their conditions need not be identical. Equal values may be shown once.
Experiments:
A-375 [1] = assay: Cell cycle arrest in human A375 cells assessed as accumulation at G0 phase at 0.5 uM after 24 hrs using propidium iodide staining by flow cytometry; assay type: functional
How it was run: (§1)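 A375 cells (5×10^5) grown 24 h, then exposed to compound 24 h (DMSO control). Trypsin–EDTA harvest, fixed in ice-cold 70% ethanol at 4 °C 30 min, RNase A 37 °C 30 min, propidium iodide staining. DNA content measured by flow cytometry on 20,000 events, gated as sub-G1/G0, G1, S and G2/M.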

A-375 [2] = assay: Cell cycle arrest in human A375 cells assessed as accumulation at S phase at 0.5 uM after 24 hrs using propidium iodide staining by flow cytometry; assay type: functional; how it was run: as §1
A-375 [3] = assay: Cell cycle arrest in human A375 cells assessed as accumulation at G0/G1 phase at 0.5 uM after 24 hrs using propidium iodide staining by flow cytometry; assay type: functional; how it was run: as §1
A-375 [4] = assay: Cell cycle arrest in human A375 cells assessed as accumulation at G1 phase at 1 uM after 24 hrs using propidium iodide staining by flow cytometry; assay type: functional; how it was run: as §1
A-375 [5] = assay: Cell cycle arrest in human A375 cells assessed as accumulation at G2/M phase at 1 uM after 24 hrs using propidium iodide staining by flow cytometry; assay type: functional; how it was run: as §1
A-375 [6] = assay: Cell cycle arrest in human A375 cells assessed as accumulation at G0/G1 phase at 1 uM after 24 hrs using propidium iodide staining by flow cytometry; assay type: functional; how it was run: as §1
A-375 [7] = assay: Cell cycle arrest in human A375 cells assessed as accumulation at sub-G0 phase at 0.5 uM after 24 hrs using propidium iodide staining by flow cytometry; assay type: functional; how it was run: as §1
A-375 [8] = assay: Cell cycle arrest in human A375 cells assessed as accumulation at sub-G0 phase at 1 uM after 24 hrs using propidium iodide staining by flow cytometry; assay type: functional; how it was run: as §1
HT-29 [9] = assay: Antitumor activity against human HT-29 cells xenografted in SCID mouse assessed as reduction tumor volume at 30 mg/kg, ip measured on day 1; assay type: functional; conditions: route intraperitoneal
How it was run: (§2)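 HT29 xenografts in scid mice; dosing ip on days 1, 5 and 9 (q4d), 5 or 10 mg/kg per dose (total 15 or 30 mg/kg); vehicle control group. Tumour volume, body weight and toxicity followed for 35 days. Relative tumour volume = volume on given day / volume on day 1; T/C = mean RTV treated / mean RTV control.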

HT-29 [10] = assay: Antitumor activity against human HT-29 cells xenografted in SCID mouse assessed as reduction tumor volume at 30 mg/kg, ip measured on day 5; assay type: functional; conditions: route intraperitoneal; how it was run: as §2
HT-29 [11] = assay: Antitumor activity against human HT-29 cells xenografted in SCID mouse assessed as reduction tumor volume at 15 mg/kg, ip measured on day 9; assay type: functional; conditions: route intraperitoneal; how it was run: as §2
HT-29 [12] = assay: Antitumor activity against human HT-29 cells xenografted in SCID mouse assessed as reduction tumor volume at 30 mg/kg, ip measured on day 9; assay type: functional; conditions: route intraperitoneal; how it was run: as §2
HT-29 [13] = assay: Antitumor activity against human HT-29 cells xenografted in SCID mouse assessed as reduction tumor volume at 15 mg/kg, ip measured on day 14; assay type: functional; conditions: route intraperitoneal; how it was run: as §2
HT-29 [14] = assay: Antitumor activity against human HT-29 cells xenografted in SCID mouse assessed as reduction tumor volume at 30 mg/kg, ip measured on day 25; assay type: functional; conditions: route intraperitoneal; how it was run: as §2
HT-29 [15] = assay: Antitumor activity against human HT-29 cells xenografted in SCID mouse assessed as reduction tumor volume at 15 mg/kg, ip measured on day 32; assay type: functional; conditions: route intraperitoneal; how it was run: as §2
HT-29 [16] = assay: Antitumor activity against human HT-29 cells xenografted in SCID mouse assessed as reduction tumor volume at 30 mg/kg, ip measured on day 32; assay type: functional; conditions: route intraperitoneal; how it was run: as §2
HT-29 [17] = assay: Antitumor activity against human HT-29 cells xenografted in SCID mouse assessed as reduction tumor volume at 15 mg/kg, ip measured on day 35; assay type: functional; conditions: route intraperitoneal; how it was run: as §2
HT-29 [18] = assay: Antitumor activity against human HT-29 cells xenografted in SCID mouse assessed as reduction tumor volume at 30 mg/kg, ip measured on day 35; assay type: functional; conditions: route intraperitoneal; how it was run: as §2
[19] = Toxicity in SCID mouse; assay type: organism-based; conditions: in vivo
Mus musculus [20] = assay: Toxicity in SCID mouse assessed as weight loss at 15 mg/kg, ip; assay type: organism-based; set-up: dose 15 mg/kg, route intraperitoneal; conditions: in vivo
How it was run: (§3)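 HT29 xenograft-bearing scid mice dosed ip at 5 or 10 mg/kg on days 1, 5 and 9 (q4d), totalling 15 or 30 mg/kg. Vehicle-treated control group. Body weight, survival and signs of overt toxicity were recorded over the 35-day study.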

Mus musculus [21] = assay: Toxicity in SCID mouse assessed as weight loss at 30 mg/kg, ip; assay type: organism-based; set-up: dose 30 mg/kg, route intraperitoneal; conditions: in vivo; how it was run: as §3
Mus musculus [22] = assay: Toxicity in SCID mouse assessed as mortality at 15 mg/kg, ip; assay type: organism-based; set-up: dose 15 mg/kg, route intraperitoneal; conditions: in vivo; how it was run: as §3
Mus musculus [23] = assay: Toxicity in SCID mouse assessed as mortality at 50 mg/kg, ip; assay type: organism-based; set-up: dose 50 mg/kg, route intraperitoneal; conditions: in vivo

COc1cc(-c2nc3ccccc3s2)ccc1OCCCCCOc1cc2c(cc1OC)C(=O)N1CCC[C@H]1C=N2
Activity (A-375 [1]): 2.13% | Activity (A-375 [2]): 64.95% | Activity (A-375 [3]): 67.08% | Activity (A-375 [4]): 61.56% | Activity (A-375 [5]): 20.32% | Activity (A-375 [6]): 64.26% | Activity (A-375 [7]): 2.13% | Activity (A-375 [8]): 2.7% | T/C (HT-29 [9]): 1% | T/C (HT-29 [10]): 0.85% | T/C (HT-29 [11]): 0.49% | T/C (HT-29 [12]): 0.78% | T/C (HT-29 [13]): 0.58% and 0.3% | T/C (HT-29 [14]): 0.67% | T/C (HT-29 [15]): 0.76% and 0.16% | T/C (HT-29 [16]): 0.76% | T/C (HT-29 [17]): 0.82% and 0.14% | T/C (HT-29 [18]): 0.68% | MTD [19]: < 50 mg/kg | Activity (Mus musculus [20]): Non-toxic | Activity (Mus musculus [21]): Non-toxic | Activity (Mus musculus [22]): Non-toxic | Activity (Mus musculus [23]): Non-toxic

Source: ChEMBL document CHEMBL1177643, “Synthesis, DNA-binding ability and anticancer activity of benzothiazole/benzoxazole-pyrrolo[2,1-c][1,4]benzodiazepine conjugates” (Bioorg Med Chem, 2010)
